Each block holds one compound with its values, some of them ahead of it.
Key:
[1] = target: T1, Glutathione S-transferase A1 (Homo sapiens, UniProt P08263); test: (§1) Drug level in phosphate buffer assessed as GSTA1 (unknown origin)-mediated compound formation from nitric oxide retained pathway treated with (Z)-1-(4-cyano-5-(4-(methylamino)benzoyloxy)-2-nitrophenoxy)-3,3-dimethyltriaz-1-ene 2-oxide at 1 uM at pH 7.4 at 37 degC after 30 mins by LC-MS/MS analysis in presence of GSH; assay type: ADME; details: pH 7.4, 0.5 h
T1 sequence (P08263 whole entry): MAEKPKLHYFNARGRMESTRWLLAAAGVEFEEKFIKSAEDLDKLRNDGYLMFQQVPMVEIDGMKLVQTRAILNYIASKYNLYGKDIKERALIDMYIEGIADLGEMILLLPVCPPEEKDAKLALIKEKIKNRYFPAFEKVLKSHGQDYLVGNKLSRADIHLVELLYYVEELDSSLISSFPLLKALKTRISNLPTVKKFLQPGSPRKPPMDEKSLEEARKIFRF
Method in brief: (§2)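 Products analysed by LC–MS. The ratio is the NO-release-pathway product over the NO-retained-pathway phenolic product.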

[2] = Drug level in phosphate buffer treated with (Z)-1-(4-cyano-5-(4-(methylamino)benzoyloxy)-2-nitrophenoxy)-3,3-dimethyltriaz-1-ene 2-oxide at 1 uM at pH 7.4 at 37 degC after 30 secs by LC-MS analysis in presence of GSH; assay type: physicochemical; details: pH 7.4, 0.5 min
[3] = target: T1, Glutathione S-transferase A1; test: as §1, with “release” for “retained”; assay type: ADME; details: pH 7.4, 0.5 h; method in brief: as §2
[4] = Drug level in phosphate buffer treated with (Z)-1-(4-cyano-5-(4-(methylamino)benzoyloxy)-2-nitrophenoxy)-3,3-dimethyltriaz-1-ene 2-oxide at 1 uM at pH 7.4 at 37 degC measured for 30 mins by LC-MS/MS analysis in presence of GSH; assay type: physicochemical; details: pH 7.4, 0.5 h
[5] = Drug level in phosphate buffer treated with (Z)-3,3-dimethyl-1-(5-(4-(methylamino)benzoyloxy)-2,4-dinitrophenoxy)triaz-1-ene 2-oxide at 1 uM at pH 7.4 at 37 degC after 1 to 30 mins by LC/MS-MS analysis; assay type: physicochemical; details: pH 7.4, 1 µM
[6] = target: T1, Glutathione S-transferase A1; test: Drug level in phosphate buffer assessed as GSTA1 (unknown origin)-mediated compound formation from nitric oxide release pathway treated with (Z)-3,3-dimethyl-1-(5-(4-(methylamino)benzoyloxy)-2,4-dinitrophenoxy)triaz-1-ene 2-oxide at 1 uM at pH 7.4 at 37 degC after 30 mins by LC-MS/MS analysis in presence of GSH; assay type: ADME; details: pH 7.4, 0.5 h; method in brief: as §2
[7] = Drug level in phosphate buffer treated with (Z)-3,3-dimethyl-1-(5-(4-(methylamino)benzoyloxy)-2,4-dinitrophenoxy)triaz-1-ene 2-oxide at 1 uM at pH 7.4 at 37 degC by HPLC trapping method in presence of GSH; assay type: physicochemical; details: pH 7.4, 1 µM
[8] = Drug level in phosphate buffer treated with (Z)-1-(2-cyano-5-(4-(methylamino)benzoyloxy)-4-nitrophenoxy)-3,3-dimethyltriaz-1-ene 2-oxide at 1 uM at pH 7.4 at 37 degC after 30 secs by LC-MS analysis in presence of GSH; assay type: physicochemical; details: pH 7.4, 0.5 min
[9] = Drug level in phosphate buffer treated with (Z)-3,3-dimethyl-1-(5-(4-(methylamino)benzoyloxy)-2,4-dinitrophenoxy)triaz-1-ene 2-oxide at 1 uM at pH 7.4 at 25 degC by HPLC trapping method; assay type: physicochemical; details: pH 7.4, 1 µM
[10] = target: T1, Glutathione S-transferase A1; test: Drug level in phosphate buffer assessed as GSTA1 (unknown origin)-mediated compound formation from nitric oxide release pathway treated with (Z)-1-(2-cyano-5-(4-(methylamino)benzoyloxy)-4-nitrophenoxy)-3,3-dimethyltriaz-1-ene 2-oxide at 1 uM at pH 7.4 at 37 degC after 30 mins by LC-MS/MS analysis in presence of GSH; assay type: ADME; details: pH 7.4, 0.5 h; method in brief: as §2

Structure (SMILES): N[C@@H](CCC(=O)N[C@@H](CSc1cc(O)c([N+](=O)[O-])cc1[N+](=O)[O-])C(=O)NCC(=O)O)C(=O)O
Drug metabolism [5]: metabolite_detected
Drug metabolism [6]: metabolite_detected

Structure (SMILES): CNc1ccc(C(=O)Oc2cc(SC[C@H](NC(=O)CC[C@H](N)C(=O)O)C(=O)NCC(=O)O)c([N+](=O)[O-])cc2[N+](=O)[O-])cc1
Drug metabolism [5]: metabolite_detected
Drug metabolism [7]: metabolite_detected

Structure (SMILES): CNc1ccc(C(=O)SC[C@H](NC(=O)CC[C@H](N)C(=O)O)C(=O)NCC(=O)O)cc1
Drug metabolism [8]: metabolite_detected
Drug metabolism [5]: metabolite_detected
Drug metabolism [2]: metabolite_detected
Drug metabolism [4]: metabolite_detected

Structure (SMILES): CNc1ccc(C(=O)O)cc1
Drug metabolism [8]: metabolite_detected
Drug metabolism [5]: metabolite_detected
Drug metabolism [9]: metabolite_detected

Continued, values first:

Drug metabolism [1]: metabolite_detected
Drug metabolism [2]: metabolite_detected
Structure (SMILES): CN(C)/[N+]([O-])=N/Oc1cc(O)c(C#N)cc1[N+](=O)[O-]

Drug metabolism [3]: metabolite_detected
Drug metabolism [4]: metabolite_detected
Structure (SMILES): N#Cc1cc([N+](=O)[O-])c(SC[C@H](NC(=O)CC[C@H](N)C(=O)O)C(=O)NCC(=O)O)cc1O

Drug metabolism [10]: metabolite_detected
Structure (SMILES): N#Cc1cc([N+](=O)[O-])c(O)cc1SC[C@H](NC(=O)CC[C@H](N)C(=O)O)C(=O)NCC(=O)O

Source: ChEMBL document CHEMBL3593239, “PABA/NO lead optimization: Improved targeting of cytotoxicity to glutathione S-transferase P1-overexpressing cancer cells” (Bioorg Med Chem, 2015)
